Measured values: article PMC3771329 (Journal of the American Chemical Society, 2013)

Assays:
[1] = format: physicochemical; conditions: after incubation with furin, buffer pH 7.5 with TCEP, 37 °C, 3 h
furin = furin (Homo sapiens, UniProt P09958); assay: Fluorescence spectrometry of probes incubated with and without furin; format: biochemical; conditions: 2 μM probe, furin (100 pmol·U−1) buffer (100 mM HEPES, 1 mM CaCl2, pH 7.5) with 1 mM TCEP, 3 h, 37 °C; n=3
[2] = tested on: MDA-MB-231 (furin-overexpressing) subcutaneous tumors; assay: Furin-like activity photoacoustic imaging in mice, MDA-MB-231 tumors; format: in vivo; conditions: 25 nmol by tail vein; imaged every 15 min up to 60 min; n=4
Summary of the method: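 Female nude (Nu/Nu) mice carried subcutaneous upper-thigh xenografts from 10 million MDA-MB-231 or LoVo cells, grown 3–4 weeks. Mice were under 2% isoflurane in oxygen with a tail-vein catheter. Tumors got an 11-min pre-scan at 740 nm. Test compound (25 nmol, diluted from DMSO stock into 150 μL sterile PBS) was given i.v. PA scans ran every 15 min for 1 h: 120 views, 100 pulses/view, 250 μm voxels, 3D back-projection reconstruction. Signal normalized to t=0; n=4/group, SD; two-sided paired t test.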

Chain of furin (P09958 108-595 limits assumed): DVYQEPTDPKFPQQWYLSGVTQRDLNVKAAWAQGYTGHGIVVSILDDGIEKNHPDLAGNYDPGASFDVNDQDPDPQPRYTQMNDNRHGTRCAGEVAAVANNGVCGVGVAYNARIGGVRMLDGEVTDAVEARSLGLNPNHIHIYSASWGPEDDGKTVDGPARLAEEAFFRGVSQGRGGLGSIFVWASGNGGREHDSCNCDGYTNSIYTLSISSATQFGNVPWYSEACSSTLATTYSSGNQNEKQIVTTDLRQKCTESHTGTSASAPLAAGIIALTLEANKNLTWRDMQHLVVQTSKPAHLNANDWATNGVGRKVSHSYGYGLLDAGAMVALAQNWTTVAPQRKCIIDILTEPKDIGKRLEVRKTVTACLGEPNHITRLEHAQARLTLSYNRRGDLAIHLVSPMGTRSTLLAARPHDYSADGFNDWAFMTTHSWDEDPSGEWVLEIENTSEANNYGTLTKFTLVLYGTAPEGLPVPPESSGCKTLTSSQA

Substance | precipitation / water solubility of the oligomers formed with furin [1] | drop in fluorescence, incubated with furin relative to no furin added (furin) | PA signal in MDA-MB-231 tumors after probe injection [2]
Ac-RVRRC(SEt)K(Atto740)-CABT [ESOR-PA01] | no precipitate was formed | 6 fold | –
Ac-RRRVC(SEt)K(Atto740)-CABT [ESOR-PA02] | – | no significant decrease | very low levels of PA signal
